Measured values taken from PMC6957261 (Biochimica et biophysica acta. Biomembranes, 2018).

Experiments:
Experiment in all cases: Membrane translocation by confocal microscopy in living LNCaP cells
Type in all cases: cell-based
[1] = target: GFP-tagged PKCθ/K240P (Homo sapiens, UniProt Q04759, K240P); conditions: 1 μM PMA
In short: (§1)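 Full-length PKCθ constructs in pEGFP-N1 transfected into LNCaP cells 48 h after plating (RPMI 1640, 10% FBS, 37 °C). After 24 h, PMA is added in phenol red-free DMEM/1% FBS. Live confocal imaging at 488 nm every 30 s. Membrane/cytoplasm mean GFP ratio from 4 μm² regions is normalized to time 0 and read at 5 and 10 min. Three independent experiments, unpaired two-tailed t test.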

[2] = target: GFP-tagged PKCθ C1b-C1b chimera (Homo sapiens, UniProt Q04759, A164V/A195M/A196N/A207N/D203T/E161R/E178T/F166N/F167Y/F179L/H177G/I197V/I202Q/I206A/K185R/K199H/K200R/K208L/N184A/N194G/P168K/Q169S/Q189K/Q192A/R191D/S174E/T163K/T165Y/V175H/V180L/Y188L); conditions: response after 100 nM PMA, compared to wild type
In short: as §1

[3] = target: GFP-tagged wild type PKCθ (Homo sapiens, UniProt Q04759)
In short: as §1

[4] = target: GFP-tagged PKCθ C1a-C1a chimera (Homo sapiens, UniProt Q04759, A256N/A264Q/A278I/D263R/E246S/G249H/G266N/H247V/H271K/K235T/K240P/K261Q/L251F/L252V/L260Y/L280K/M267A/N238F/N268A/N279A/Q274I/R233E/R257K/R272K/S241Q/T250E/T275D/V236A/V269I/Y237T/Y239F)
In short: as §1

[5] = target: GFP-tagged PKCθ ΔC1a (Homo sapiens, UniProt Q04759, DEL160-209)
In short: as §1

[6] = target: GFP-tagged PKCθ ΔC1b (Homo sapiens, UniProt Q04759, DEL232-281); conditions: 100 nM, 1 μM and 10 μM PMA
[7] = target: GFP-tagged PKCθ/P168K (Homo sapiens, UniProt Q04759, P168K); conditions: PMA, compared to wild type, not statistically significant
In short: as §1

CCCCCCCCCCCCCC(=O)O[C@@H]1[C@@H](C)[C@@]2(O)[C@@H](C=C(CO)C[C@]3(O)C(=O)C(C)=C[C@@H]23)[C@@H]2C(C)(C)[C@]12OC(C)=O [PMA, phorbol 12-myristate 13-acetate]
translocation to the plasma membrane (membrane/cytoplasm ratio) [1]: modestly decreased translocation | translocation to the plasma membrane (membrane/cytoplasm ratio) [2]: stronger translocation | translocation to the plasma membrane (membrane/cytoplasm ratio) ([3]; 100 nM PMA): little response | translocation to the plasma membrane (membrane/cytoplasm ratio) ([3]; 1 and 10 μM PMA, 5 and 10 min): translocated in a dose dependent manner | translocation to the plasma membrane (membrane/cytoplasm ratio) ([4]; 1 μM PMA): no translocation | translocation to the plasma membrane (membrane/cytoplasm ratio) ([4]; 10 μM PMA): very small but statistically significant increase in the translocation | enhancement of translocation to the plasma membrane ([5]; 100 nM PMA, deletion of C1a versus full length PKCθ): 5 fold | translocation to the plasma membrane (membrane/cytoplasm ratio) ([5]; PMA, compared to wild type): enhanced membrane interaction compared to the wild type | translocation to the plasma membrane (membrane/cytoplasm ratio) [6]: complete loss of plasma membrane translocation | translocation to the plasma membrane (membrane/cytoplasm ratio) [7]: increased translocation
